Assay outcomes from PubChem.
SMARCA2 act = SMARCA2 (BRM) function activators, primary screen, cell-based, luminescence, high throughput; MG213 cells, MMTV-luciferase reporter, dexamethasone, overnight; activation, % at 9.1 µM; 1% of 370,000 active; AID 652017, 2013; in the data active = activation above about 7.8%
MC4R barr agon = MC4R agonists recruiting beta-arrestin, primary screen, cell-based, luminescence, agonist arm of biased-ligand search; U2OS MC4R beta-arrestin complementation; percent of melanotan II response, DMSO zero; activation, % at 8.9 µM; 0.98% of 360,000 active;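 active = activation above a per-plate cutoff, the mean activation of sample wells on that plate plus 3 SD, cut at about 8% in these data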
Target sequence (P32245 whole entry, looked up): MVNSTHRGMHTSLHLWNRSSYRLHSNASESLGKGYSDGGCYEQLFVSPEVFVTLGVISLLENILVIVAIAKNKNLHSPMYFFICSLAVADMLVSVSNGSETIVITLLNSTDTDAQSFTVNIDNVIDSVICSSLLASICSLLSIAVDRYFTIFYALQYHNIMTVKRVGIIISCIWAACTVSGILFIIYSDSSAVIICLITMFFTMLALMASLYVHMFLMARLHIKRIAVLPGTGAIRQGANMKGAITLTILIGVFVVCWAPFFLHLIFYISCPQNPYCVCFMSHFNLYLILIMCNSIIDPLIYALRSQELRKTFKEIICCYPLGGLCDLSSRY
MC4R antagonist = MC4R antagonists of cAMP signaling, primary screen, cell-based, TR-FRET, antagonist arm of biased-ligand search | MC4R-expressing cells, MTII-stimulated cAMP, LANCE TR-FRET | 0.48% of 360,000 active | inhibition, % at 6.5 µM | Melanocortin receptor 4 (Homo sapiens), P32245;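 active = inhibition above its plate's cutoff, the mean of tested wells on that plate plus 3 SD, cut at about 29% in these data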
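System: U2OS cells stably expressing human melanocortin 4 receptor (MC4R). Reagent: Melanotan II challenge after compound preincubation. Doses: 6.5 µM. Times: 30-min compound, 1-h challenge, 1-h detection, room temperature. Measured by: TR-FRET with Eu-cAMP and labeled anti-cAMP, 671 nm. Replicates: singlicate.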
F508del corr = F508del CFTR correction, initial screen, CFBE line, single point; CFBE cells, YFP halide quenching; stimulated with forskolin plus potentiator P3; % fluorescence drop versus neutral controls; activity (quench increase), % at 7.58 µM; 0.36% of 350,000 active;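 active = mean added fluorescence quench of at least 8% versus neutral control, with both replicates also reaching 8%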;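 note: cells transiently co-express mutant CFTR-F508del with the halide-sensitive YFP; corrector assay measuring rescue of mutant channel to the surface after 24 h compound exposure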
SMARCA2 act conf = SMARCA2 (BRM) function activators, confirmation, cell-based, luminescence, triplicate; 30% of 3,500 active; MG213 cells, MMTV-luciferase with dexamethasone, overnight; MG213 cells expressing E1A, Rb sequestered; DMSO wells 0%, reference activator 100%; shares compounds with SMARCA2 act; activation, % at 9.1 µM;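 active = activation above its plate's cutoff, the mean activation of tested wells plus 3 SD, cut at about 7.9% in these data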
VP16 Luc act = GAL4-VP16 luciferase reporter activation, counter-screen for SMARCA2 (BRM) activator project, cell-based, pG5luc, luminescence, high throughput; shares compounds with SMARCA2 act; HEK293 GAL4-VP16 pG5luc reporter; scaled: DMSO wells 0%, SAHA wells 100%; activation, % at 9.1 µM; 41% of 3,500 active;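 active = activation above the solvent-only control well mean plus 3 SD, averaged across control plates, cut at about 5.2% in these data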
Hits are given with their value; . = inactive; / = no result shown. Shown are actives, neighbours in structure and some others; about 2.1% of the full set was active somewhere.

SMILES	SMARCA2 act	MC4R barr agon	MC4R antagonist	F508del corr	SMARCA2 act conf	VP16 Luc act
O=C(CN1CCOCC1)NCC[C@H]1CC[C@@H](NC(=O)Nc2ccc(Cl)cc2)[C@H](CO)O1	/	/	/	.	/	/
O=C(/C=C/c1ccccc1)NC(=O)c1ccccc1O	9.6	.	.	.	11.2	6.4
Cc1ccc(-c2n[nH]c(=S)n2/N=C/c2sccc2C)cc1	.	.	.	.	/	/
COc1ccc(CC(=O)Nc2c3c(nn2-c2ccccc2C)CS(=O)C3)cc1 (configuration not stated)	8.7	.	.	/	.	.
COc1cccc(NC(=O)N2[C@@H]3CNC[C@H]2C3c2ccc(-c3cccc(C(=O)N(C)C)c3)cc2)c1 (some centres not stated)	/	/	/	.	/	/
O=C(CNC(=O)c1ccc(Cl)cc1)c1ccc(Br)cc1	.	.	.	.	/	/
COc1ccc(C=C2CS(=O)(=O)CC(=Cc3ccc(OC)cc3)C2=O)cc1	14	.	.	.	.	.
CCCC#Cc1ccc(CC[C@H]2O[C@H]3CC[C@H](CO)O[C@H]3C[C@@H]2n2cc(C(C)(C)O)nn2)cc1	/	/	/	.	/	/
COc1ccc(NC(=O)/C=C/c2cccc(F)c2)cn1	12	.	.	/	.	10
Cc1noc(C)c1S(=O)(=O)N(C)C[C@@H]1OCCCC[C@H](C)Oc2ccc(NC(=O)CCCN(C)C)cc2C(=O)N([C@H](C)CO)C[C@@H]1C	/	/	/	.	/	/
O=[N+]([O-])c1ccc2[nH]c(=S)[nH]c2c1	10	.	.	.	11	.
CC1CCC(NC(=O)C(C)N2C(=O)C3CCCCC3C2=O)CC1 (configuration not stated)	9.3	.	.	.	.	.
CCNC(=S)NNC(=O)c1ccccc1Cl	8.2	.	.	/	.	.
O=C(NC1CCCCC1)N1CC(=O)N2[C@H](C1)[C@@H](c1ccc(-c3ccccc3)cc1)[C@@H]2CO	/	/	/	.	/	/
Cc1ccc(NC(=O)c2ccc(Cl)cc2[N+](=O)[O-])nc1	.	.	.	.	/	/
C=CCNC(=O)c1cc(-c2ccc3c(c2)OCO3)on1	9.1	.	.	.	8.2	10
Cc1cccc(NC(=O)Nc2ccc3c(c2)N(C)C(=O)CS3)n1	.	.	.	.	/	/
Cc1ccc(C(=O)NCCOc2cccc3cccnc23)cc1Cl	.	.	.	.	/	/
CCN(CC)S(=O)(=O)c1ccc(NC(=O)c2ccccn2)cc1	9.8	.	.	/	.	8.5
CCN(CCC(=O)Nc1cc([N+](=O)[O-])ccc1OC)Cc1ccccc1	9.7	.	.	/	.	.
Cc1nc(Nc2ccccc2)sc1-c1ccccc1	.	.	.	/	/	/
CCOC(=O)CCCSc1nc(-c2ccc3c(c2)OCO3)cc(C(F)(F)F)c1C#N	8.7	.	.	/	.	.
CC(=O)N1CCN(c2ccnc3cc(Cl)ccc23)CC1	11	.	.	.	.	.
O=C(NCc1ccc(-c2csnn2)cc1)c1cccs1	.	.	.	.	/	/
COc1ccc(N2CCN(C(=O)c3cc(=O)c4ccc(C)cc4o3)CC2)cc1	11.8	.	.	.	.	.
SMILES	SMARCA2 act	MC4R barr agon	MC4R antagonist	F508del corr	SMARCA2 act conf	VP16 Luc act
Clc1ccccc1CSc1cnnc2ccccc12	9.0	.	.	.	.	.
CSCCC(NC(=O)c1ccc(Cl)cc1)C(=O)OCC(=O)N1CCCC1=O (configuration not stated)	.	.	.	.	/	/
CCOC(=O)c1ccc(/C=C2/C=C(c3ccccc3)N(c3ccc(Cl)c(C(=O)O)c3)C2=O)cc1	12	.	.	/	.	.
COc1ccc(C(=O)OCC(N)=O)cc1[N+](=O)[O-]	11	.	.	.	.	.
Cc1noc(C)c1S(=O)(=O)Nc1ccc2c(c1)CC(=O)N([C@@H](C)CO)C[C@H](C)[C@H](CN(C)Cc1ccc3c(c1)OCO3)O2	/	/	/	.	/	/
O=C(c1ccncc1)N1CC2(C1)[C@H](c1ccccc1)[C@@H](CO)N2C(=O)c1ccncc1	/	/	/	.	/	/
C/C=C/c1ccc2c(c1)O[C@@H](CN(C)Cc1ccncc1)[C@H](C)CN([C@@H](C)CO)S2(=O)=O	/	/	/	.	/	/
O=C(NC1CCCC1)N1CC(=O)N2[C@H](CO)[C@@H](c3ccc(-c4cccc(F)c4)cc3)[C@H]2C1	/	/	/	.	/	/
CCN(CC)C(=N)/C(C#N)=N/Nc1ccccc1	12.9	.	.	.	.	.
Cc1noc(C)c1COC(=O)c1cc(F)c(F)cc1Cl	.	.	.	/	/	/
CCOC(=O)c1sc(N/N=C/c2ccccc2)nc1C	8.7	.	.	/	21.0	13.3
CC(C)Oc1ccc(C(=O)OCC(=O)NC(=O)NC2CCCC2)cc1	.	.	.	.	/	/
CC(=O)Nc1ccc2c(=O)n(-c3ccccc3)sc2c1	9.8	.	.	.	.	.
COc1ccc(CNC(=O)CSc2nnnn2C)cc1OC	8.5	.	.	.	.	.
CCN1CCCC1CNC(=O)C(=O)Nc1ccccc1 (configuration not stated)	10.7	.	.	.	.	6.1
CC(c1cccs1)N(Cc1ccco1)C(=S)Nc1ccccc1Cl (configuration not stated)	.	.	.	.	/	/
O=C(c1ccc(F)cc1)N1C[C@H]2[C@@H](c3ccccc31)[C@H](CO)N2C(=O)c1ccc(F)cc1	/	/	/	.	/	/
COc1ccc(-c2sc3cc4c(cc3c2C#CC2(O)CCCCC2)OCO4)cc1	.	.	.	.	/	/
Brc1cccc(Nc2nc(-c3cccnc3)cs2)c1	8.6	.	.	.	.	6.0
COc1ccc(C#Cc2ccc3c(c2)[C@@H]2[C@@H](CCN2C(=O)NC(C)C)[C@@H](CO)N3C)cc1	/	/	/	.	/	/
C/C(=N\NC(=O)c1cnccn1)c1ccc([N+](=O)[O-])cc1	9.6	.	.	.	.	.
O=c1c2ccccc2nnn1CSc1ccccc1F	11.2	.	.	/	.	13.5
C/C(=N\NC(=O)c1sccc1C)c1ccncc1	9.2	.	.	.	9.4	10
O=C(CSc1ccccc1Cl)NC1CCCc2ccccc21 (configuration not stated)	.	.	.	/	/	/
O=C(/C=C/Nc1ccc(F)c(Cl)c1)c1ccccc1	9.3	.	.	.	.	13.3
CNC(=S)Nc1ccc(-c2nc3ccc(C)cc3s2)cc1	.	.	.	.	/	/
C[C@@H]1CN([C@@H](C)CO)C(=O)c2cccc(NS(=O)(=O)c3ccc(Cl)cc3)c2O[C@@H]1CN(C)CC1CC1	/	/	/	.	/	/
O=C(c1cccnc1)N1CCCCN2[C@H](C1)[C@H](c1ccc(C#Cc3ccccn3)cc1)[C@@H]2CO	/	/	/	.	/	/
C[C@H]1CN([C@@H](C)CO)C(=O)c2cccc(NC(=O)Nc3ccc4c(c3)OCO4)c2O[C@H]1CN(C)S(=O)(=O)c1cn(C)cn1	/	/	/	.	/	/
C[C@H](CO)N1C[C@H](C)[C@@H](CN(C)S(=O)(=O)c2ccc(Cl)cc2)OCCCC[C@H](C)Oc2ccc(NC(=O)Nc3cccc4ccccc34)cc2C1=O	/	/	/	.	/	/
